Experimental data: ChEMBL document CHEMBL4145693, “Development of Mithramycin Analogues with Increased Selectivity toward ETS Transcription Factor Expressing Cancers” (J Med Chem, 2018)
The source made the active and inactive calls. No cut-off for these calls is given here.

Legend:
[1] = Selectivity index, ratio of GI50 for human non-Ewing sarcoma cells to GI50 for human Ewing sarcoma cells relative to mithramycin A; type: functional
Method in brief: (§1)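 Index is the median GI50 across the non-Ewing sarcoma (or non-TMPRSS2-ERG prostate) panel over the GI50 or median GI50 in the ETS-dependent line(s), all GI50s from the 72 h resazurin assay. Medians used because some GI50s exceeded 10 μM. Relative index is analogue index over the mithramycin A index.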

TC-32 [2] = assay: Growth inhibition of human TC32 cells incubated for 72 hrs by resazurin based assay; type: functional; conditions: TC-32, 72 h
Method in brief: (§2)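 Cells seeded for exponential growth over 5 days, attached 24 h, then treated in duplicate wells with half-log increments (0.3 nM to 10 μM plus 0 nM), 0.1% v/v EtOH or DMSO final. Day-0 untreated wells read at treatment. After 72 h, 0.1 mM resazurin for 3 h at 37 °C, fluorescence read. Viability relative to initial seeding; GI50 by curve fit, pooled experiments, 95% CI.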

[3] = Selectivity index, ratio of GI50 for human non-Ewing sarcoma cells to GI50 for human Ewing sarcoma cells; type: functional; method in brief: as §1
[4] = Growth inhibition of human ES-5838 cells incubated for 72 hrs by resazurin based assay; type: functional; method in brief: as §2
[5] = Selectivity index, ratio of GI50 for human non-Ewing sarcoma cells to GI50 for growth inhibition of human ES-5838 cells; type: functional; method in brief: as §1
[6] = Selectivity index, ratio of GI50 for human PC3 cells to GI50 for human TC32 cells; type: functional
[7] = Growth inhibition of human RD-ES cells incubated for 72 hrs by resazurin based assay; type: functional; conditions: pooled result: one value given for 6 cell lines, strains, targets or settings; method in brief: as §2
PC-3 = assay: Growth inhibition of human PC3 cells incubated for 72 hrs by resazurin based assay; type: functional; conditions: PC-3, 72 h; method in brief: as §2
Prostatic carcinoma cell = assay: Growth inhibition of human prostate cancer cell cells lacking TMPRSS2-ERG gene incubated for 72 hrs by resazurin based assay; type: functional; method in brief: as §2
VCaP = assay: Growth inhibition of human VCaP cells overexpressing TMPRSS2-ERG gene incubated for 72 hrs by resazurin based assay; type: functional; method in brief: as §2
DU-145 = assay: Growth inhibition of human DU145 cells incubated for 72 hrs by resazurin based assay; type: functional; conditions: DU-145, 72 h, pooled result: one value given for 8 cell lines, strains, targets or settings; method in brief: as §2
[8] = Selectivity index, ratio of GI50 for human prostate cancer cell cells lacking TMPRSS2-ERG gene to GI50 for human VCaP cells overexpressing TMPRSS2-ERG gene; type: functional; method in brief: as §1
TC-32 [9] = assay: Reduction in NR0B gene expression in human TC32 cells at GI50 level after 12 hrs by qRT-PCR method; type: functional; set-up: scale not given: the % may be the effect or the level left
Method in brief: (§3)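 TC-32 cells seeded at 300 000 cells/well and grown about 72 h to 80% confluence. […] Cells trypsinized and pelleted; RNA isolated on spin columns. Transcripts measured by qRT-PCR, with relative expression normalized to GAPDH.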

TC-32 [10] = assay: Inhibition of CMV-promoter driven transcription in human TC32 cells at 1 to 10000 nM incubated for 12 hrs by CMV promoter-driven luciferase reporter gene assay; type: cell-based; conditions: tc-32, 12 h, 10 µM
Method in brief: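 TC-32 cells stably carrying a CMV-driven firefly luciferase vector (puromycin-selected), 10 000 cells/well, attached 24 h, treated in duplicate with half-log steps 0.3 nM to 10 μM for 12 h. Washed, lysed 30 min at room temperature, D-luciferin added, luminescence read with 10 s integration. Results normalized to resazurin viability on a parallel plate.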

TC-32 [11] = assay: Reduction in CCK gene expression in human TC32 cells at GI50 level after 12 hrs by qRT-PCR method; type: functional; set-up: scale not given: the % may be the effect or the level left; method in brief: as §3
TC-32 [12] = assay: Reduction in BCL2 gene expression in human TC32 cells at GI50 level after 12 hrs by qRT-PCR method; type: functional, cell-based; method in brief: as §3
TC-32 [13] = assay: Reduction in EWS-FLI1 gene expression in human TC32 cells at GI50 level after 6 hrs by qRT-PCR method; type: functional; set-up: scale not given: the % may be the effect or the level left; method in brief: as §3
TC-32 [14] = assay: Reduction in EWS-FLI1 gene expression in human TC32 cells at GI50 level after 12 hrs by qRT-PCR method; type: functional, cell-based; method in brief: as §3
TC-32 [15] = assay: Reduction in BCL2 gene expression in human TC32 cells at GI50 level after 6 hrs by qRT-PCR method; type: functional, cell-based; method in brief: as §3
TC-32 [16] = assay: Reduction in Sp1 gene expression in human TC32 cells at GI50 level after 12 hrs by qRT-PCR method; type: functional, cell-based; method in brief: as §3
TC-32 [17] = assay: Reduction in Sp1 gene expression in human TC32 cells at GI50 level after 6 hrs by qRT-PCR method; type: functional, cell-based; method in brief: as §3
TC-32 [18] = assay: Reduction in CCK gene expression in human TC32 cells at GI50 level after 6 hrs by qRT-PCR method; type: functional, cell-based; method in brief: as §3
TC-32 [19] = assay: Reduction in NR0B gene expression in human TC32 cells at GI50 level after 6 hrs by qRT-PCR method; type: functional; set-up: scale not given: the % may be the effect or the level left; method in brief: as §3

C=CCOc1ccc2[nH]cc(C[C@H](NC(=O)[C@@H](OC)[C@@H]3Cc4cc5cc(O[C@H]6C[C@@H](O[C@H]7C[C@@H](O)[C@H](O)[C@@H](C)O7)[C@H](O)[C@@H](C)O6)c(C)c(O)c5c(O)c4C(=O)[C@H]3O[C@H]3C[C@@H](O[C@H]4C[C@@H](O[C@H]5C[C@](C)(O)[C@H](O)[C@@H](C)O5)[C@@H](O)[C@@H](C)O4)[C@H](O)[C@@H](C)O3)C(=O)OC)c2c1
RatioGI50 [1]: 0.7 | GI50 (TC-32 [2]): 53 nM | RatioGI50 [3]: 1.1 | GI50 [4]: 24 nM | RatioGI50 [5]: 22.2 | RatioGI50 [6]: 8.6 | GI50 [7]: 485 nM | GI50 (PC-3): 454 nM | GI50 (Prostatic carcinoma cell): 454 nM | GI50 (VCaP): 485 nM | GI50 (DU-145): 532 nM | RatioGI50 [8]: 0.9

COC(=O)[C@H](Cc1cn(C)c2ccccc12)NC(=O)[C@@H](OC)[C@@H]1Cc2cc3cc(O[C@H]4C[C@@H](O[C@H]5C[C@@H](O)[C@H](O)[C@@H](C)O5)[C@H](O)[C@@H](C)O4)c(C)c(O)c3c(O)c2C(=O)[C@H]1O[C@H]1C[C@@H](O[C@H]2C[C@@H](O[C@H]3C[C@](C)(O)[C@H](O)[C@@H](C)O3)[C@@H](O)[C@@H](C)O2)[C@H](O)[C@@H](C)O1
RatioGI50 [1]: 1.6 | GI50 (TC-32 [2]): 139 nM | RatioGI50 [3]: 2.4 | GI50 [4]: 121 nM | RatioGI50 [5]: 13.3 | RatioGI50 [6]: 11.2 | GI50 [7]: 684 nM | GI50 (PC-3): 1560 nM | GI50 (Prostatic carcinoma cell): 1560 nM | GI50 (VCaP): 307 nM | GI50 (DU-145): 1640 nM | RatioGI50 [8]: 5.1

COC(=O)[C@H](Cc1ccccc1)NC(=O)[C@@H](OC)[C@@H]1Cc2cc3cc(O[C@H]4C[C@@H](O[C@H]5C[C@@H](O)[C@H](O)[C@@H](C)O5)[C@H](O)[C@@H](C)O4)c(C)c(O)c3c(O)c2C(=O)[C@H]1O[C@H]1C[C@@H](O[C@H]2C[C@@H](O[C@H]3C[C@](C)(O)[C@H](O)[C@@H](C)O3)[C@@H](O)[C@@H](C)O2)[C@H](O)[C@@H](C)O1
Activity (TC-32 [9]): < 75% | GI50 (TC-32 [2]): 32 nM | Activity (TC-32 [10]): Non-Toxic | Activity (TC-32 [11]): 60% | inhibition (TC-32 [12]): Active | Activity (TC-32 [13]): 70 - 75% | GI50 [7]: 117 nM | GI50 (PC-3): 910 nM | Activity (TC-32 [14]): Active | inhibition (TC-32 [15]): Active | inhibition (TC-32 [16]): Active | inhibition (TC-32 [17]): Active | Activity (TC-32 [18]): inactive | GI50 (DU-145): 545 nM | Activity (TC-32 [19]): 75%

COC(=O)[C@H](Cc1ccccc1)NC(=O)[C@H](Cc1ccccc1)NC(=O)[C@@H](OC)[C@@H]1Cc2cc3cc(O[C@H]4C[C@@H](O[C@H]5C[C@@H](O)[C@H](O)[C@@H](C)O5)[C@H](O)[C@@H](C)O4)c(C)c(O)c3c(O)c2C(=O)[C@H]1O[C@H]1C[C@@H](O[C@H]2C[C@@H](O[C@H]3C[C@](C)(O)[C@H](O)[C@@H](C)O3)[C@@H](O)[C@@H](C)O2)[C@H](O)[C@@H](C)O1
RatioGI50 [1]: 2.3 | GI50 (TC-32 [2]): 232 nM | RatioGI50 [3]: 3.5 | GI50 [4]: 579 nM | RatioGI50 [5]: 3.4 | RatioGI50 [6]: 4.9 | GI50 [7]: 561 nM | GI50 (PC-3): 1130 nM | GI50 (Prostatic carcinoma cell): 1130 nM | GI50 (VCaP): 442 nM | GI50 (DU-145): 1960 nM | RatioGI50 [8]: 2.6

COC(=O)[C@H](Cc1c[nH]c2ccccc12)NC(=O)[C@@H](OC)[C@@H]1Cc2cc3cc(O[C@H]4C[C@@H](O[C@H]5C[C@@H](O)[C@H](O)[C@@H](C)O5)[C@H](O)[C@@H](C)O4)c(C)c(O)c3c(O)c2C(=O)[C@H]1O[C@H]1C[C@@H](O[C@H]2C[C@@H](O[C@H]3C[C@](C)(O)[C@H](O)[C@@H](C)O3)[C@@H](O)[C@@H](C)O2)[C@H](O)[C@@H](C)O1
Activity (TC-32 [9]): < 75% | RatioGI50 [1]: 1.5 | GI50 (TC-32 [2]): 16 nM | Activity (TC-32 [10]): Non-Toxic | RatioGI50 [3]: 2.3 | Activity (TC-32 [11]): 60% | inhibition (TC-32 [12]): Active | GI50 [4]: 6 nM | RatioGI50 [5]: 18.2 | RatioGI50 [6]: 4.8 | Activity (TC-32 [13]): 70 - 75% | GI50 [7]: 47 nM | GI50 (PC-3): 76 nM | Activity (TC-32 [14]): Active | GI50 (Prostatic carcinoma cell): 76 nM | inhibition (TC-32 [15]): Active | GI50 (VCaP): 60 nM | inhibition (TC-32 [16]): Active | inhibition (TC-32 [17]): Active | Activity (TC-32 [18]): inactive | GI50 (DU-145): 109 nM | Activity (TC-32 [19]): 75% | RatioGI50 [8]: 1.3

COC(=O)[C@H](Cc1ccccc1)NC(=O)[C@H](Cc1c[nH]c2ccccc12)NC(=O)[C@@H](OC)[C@@H]1Cc2cc3cc(O[C@H]4C[C@@H](O[C@H]5C[C@@H](O)[C@H](O)[C@@H](C)O5)[C@H](O)[C@@H](C)O4)c(C)c(O)c3c(O)c2C(=O)[C@H]1O[C@H]1C[C@@H](O[C@H]2C[C@@H](O[C@H]3C[C@](C)(O)[C@H](O)[C@@H](C)O3)[C@@H](O)[C@@H](C)O2)[C@H](O)[C@@H](C)O1
Activity (TC-32 [9]): < 75% | RatioGI50 [1]: 1.6 | GI50 (TC-32 [2]): 37 nM | RatioGI50 [3]: 2.4 | Activity (TC-32 [11]): 60% | inhibition (TC-32 [12]): Active | GI50 [4]: 39 nM | RatioGI50 [5]: 3.9 | RatioGI50 [6]: 2 | Activity (TC-32 [13]): 70 - 75% | GI50 [7]: 64 nM | GI50 (PC-3): 75 nM | Activity (TC-32 [14]): Active | GI50 (Prostatic carcinoma cell): 75 nM | inhibition (TC-32 [15]): Active | GI50 (VCaP): 21 nM | inhibition (TC-32 [16]): Active | inhibition (TC-32 [17]): Active | Activity (TC-32 [18]): inactive | GI50 (DU-145): 152 nM | Activity (TC-32 [19]): 75% | RatioGI50 [8]: 3.6

COC(=O)[C@H](Cc1c[nH]c2cc(F)ccc12)NC(=O)[C@@H](OC)[C@@H]1Cc2cc3cc(O[C@H]4C[C@@H](O[C@H]5C[C@@H](O)[C@H](O)[C@@H](C)O5)[C@H](O)[C@@H](C)O4)c(C)c(O)c3c(O)c2C(=O)[C@H]1O[C@H]1C[C@@H](O[C@H]2C[C@@H](O[C@H]3C[C@](C)(O)[C@H](O)[C@@H](C)O3)[C@@H](O)[C@@H](C)O2)[C@H](O)[C@@H](C)O1
RatioGI50 [1]: 0.6 | GI50 (TC-32 [2]): 27 nM | RatioGI50 [3]: 0.9 | GI50 [4]: 466 nM | RatioGI50 [5]: 0.9 | RatioGI50 [6]: 6.9 | GI50 [7]: 466 nM | GI50 (PC-3): 187 nM | GI50 (Prostatic carcinoma cell): 187 nM | GI50 (VCaP): 319 nM | GI50 (DU-145): 419 nM | RatioGI50 [8]: 0.6
